Reference: ChEMBL document CHEMBL1134329, “Dopamine D(3) receptor antagonists. 1. Synthesis and structure-activity relationships of 5,6-dimethoxy-N-alkyl- and N-alkylaryl-substituted 2-aminoindans” (J Med Chem, 2001)
pKi: −log10 of the molar value.

Tests used:
[1] = biological target: D(2) dopamine receptor (Rattus norvegicus, UniProt P61169); assay: Affinity at D2 dopamine receptor on CHO cell membranes by [3H]PNU-86170 displacement.
Outline: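 Cloned rat D2 receptor stably expressed in CHO cells; membranes from cell pellets disrupted in ice-cold 50 mM Tris/5 mM EDTA/5 mM EGTA pH 7.4 with graded centrifugation. [3H]-PNU-86170 (2 nM) competition, 11 concentrations in duplicate, 20 mM HEPES/10 mM MgSO4 pH 7.4, 1 h room temperature. Haloperidol 3 µM defines nonspecific binding. Filtration or SPA read-out; one-site fit IC50, Ki by Cheng-Prusoff.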

[2] = biological target: D(3) dopamine receptor (Rattus norvegicus, UniProt P19020); assay: Affinity at rat D3 dopamine receptor on CHO cell membranes by [3H]spiperone displacement.
Chain of D(3) dopamine receptor (P19020 whole entry): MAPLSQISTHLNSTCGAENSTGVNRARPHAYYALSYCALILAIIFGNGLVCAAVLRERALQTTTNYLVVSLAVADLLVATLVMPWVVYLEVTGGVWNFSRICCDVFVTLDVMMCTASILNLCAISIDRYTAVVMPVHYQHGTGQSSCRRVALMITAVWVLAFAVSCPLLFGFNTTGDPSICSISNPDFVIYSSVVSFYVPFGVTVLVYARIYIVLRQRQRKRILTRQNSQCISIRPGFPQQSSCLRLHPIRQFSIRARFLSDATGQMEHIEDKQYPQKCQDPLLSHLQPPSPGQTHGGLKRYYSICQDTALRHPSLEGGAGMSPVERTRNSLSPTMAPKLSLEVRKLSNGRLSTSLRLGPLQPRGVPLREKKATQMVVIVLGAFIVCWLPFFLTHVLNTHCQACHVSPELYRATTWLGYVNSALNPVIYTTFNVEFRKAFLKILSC

[3] = biological target: D(2) dopamine receptor (Rattus norvegicus) (UniProt P61169); assay: Inhibition of [3H]-PNU-86170 binding at D2 dopamine receptors on CHO cell membranes; 1000 nM; assay type: cell-based
Chain of D(2) dopamine receptor (Rattus norvegicus) (P61169 whole entry): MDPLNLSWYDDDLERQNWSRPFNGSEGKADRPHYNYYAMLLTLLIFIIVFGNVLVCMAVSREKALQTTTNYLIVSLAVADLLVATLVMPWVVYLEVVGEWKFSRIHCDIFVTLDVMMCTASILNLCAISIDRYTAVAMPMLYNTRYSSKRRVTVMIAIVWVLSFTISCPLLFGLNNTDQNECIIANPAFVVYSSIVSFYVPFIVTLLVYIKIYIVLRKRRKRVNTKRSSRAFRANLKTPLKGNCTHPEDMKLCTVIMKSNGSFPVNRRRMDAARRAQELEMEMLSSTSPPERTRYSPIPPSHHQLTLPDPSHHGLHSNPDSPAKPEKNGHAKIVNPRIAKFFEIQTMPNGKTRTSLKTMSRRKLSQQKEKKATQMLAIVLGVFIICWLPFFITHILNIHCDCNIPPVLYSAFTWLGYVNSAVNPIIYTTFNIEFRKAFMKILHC
Outline: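 Single-point screen at 1000 nM in duplicate, reported as mean % inhibition. Rat D2 receptor stably expressed in CHO cell membranes, labelled with [3H]-PNU-86170 (2 nM). Buffer 20 mM HEPES/10 mM MgSO4 pH 7.4, 1 h at room temperature. Nonspecific binding defined by 3 µM haloperidol.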

[4] = biological target: D(3) dopamine receptor (Rattus norvegicus) (UniProt P19020); assay: Inhibition of [3H]spiperone at D3 dopamine receptors on CHO cell membranes; 1000 nM; assay type: cell-based
Chain of D(3) dopamine receptor (Rattus norvegicus) (P19020 whole entry): as the sequence (P19020 whole entry) above
Outline: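 Cloned rat D3 receptor in stably transfected CHO cell membranes, filtration assay with [3H]spiperone (0.3 nM). Single concentration of 1000 nM in duplicate, given as mean % inhibition. Buffer 20 mM HEPES, 10 mM MgSO4, 150 mM NaCl, 1 mM EDTA pH 7.4, 1 h at room temperature. 3 µM haloperidol for nonspecific binding.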

[5] = species: Rattus norvegicus; assay: In vitro stability in rat hepatocytes relative to that of PNU-93385.; assay type: functional; conditions: Hepatocyte
Outline: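 Compound incubated alongside reference PNU-93385. Metabolism followed by HPLC with UV detection. Intrinsic clearance is expressed relative to the reference to give relative metabolic stability.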

[6] = system: Rattus norvegicus; assay: Inhibition of (+)-MK-801-induced hyperactivity in rats following 10 uM/kg i.p.; assay type: functional; parameters: scale not given: the % may be the effect or the level left
Outline: (§1)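 Rats given (+)-MK-801 0.2 mg/kg sc plus test compound ip, 10-200 µmol/kg, in vehicle of 0.9% NaCl in 0.25% methylcellulose. Locomotor activity expressed as % of vehicle control ±SEM, 8-26 animals per group.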

[7] = system: Rattus norvegicus; assay: Inhibition of (+)-MK-801-induced hyperactivity in rats following 100 umol/kg i.p.; assay type: functional; parameters: scale not given: the % may be the effect or the level left; outline: as §1
[8] = system: Rattus norvegicus; assay: Inhibition of (+)-MK-801-induced hyperactivity in rats following 200 umol/kg i.p.; assay type: functional; parameters: scale not given: the % may be the effect or the level left; outline: as §1
[9] = system: Rattus norvegicus; assay: Inhibition of (+)-MK-801-induced hyperactivity in rats following 30 umol/kg i.p.; assay type: functional; parameters: scale not given: the % may be the effect or the level left; outline: as §1
[10] = biological target: T1, 5-hydroxytryptamine receptor 1A (Rattus norvegicus, UniProt P19327); assay: Binding affinity towards 5-hydroxytryptamine 1A receptor
T1 sequence (P19327 whole entry): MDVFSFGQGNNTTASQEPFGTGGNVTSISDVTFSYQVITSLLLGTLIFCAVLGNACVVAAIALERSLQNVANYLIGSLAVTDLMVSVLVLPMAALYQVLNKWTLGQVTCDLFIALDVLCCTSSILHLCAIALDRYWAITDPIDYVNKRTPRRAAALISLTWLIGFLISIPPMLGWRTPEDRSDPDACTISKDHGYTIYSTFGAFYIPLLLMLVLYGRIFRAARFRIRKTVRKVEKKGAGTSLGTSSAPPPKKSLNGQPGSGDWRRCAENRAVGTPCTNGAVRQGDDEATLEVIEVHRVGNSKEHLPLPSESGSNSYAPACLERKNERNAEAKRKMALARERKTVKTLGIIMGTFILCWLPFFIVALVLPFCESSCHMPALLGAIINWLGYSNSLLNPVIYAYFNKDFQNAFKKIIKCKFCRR
Outline: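 Competition binding with [3H]-8-OH-DPAT at 5-HT1A sites in CHO cells expressing the cloned receptor. Affinity is given as Ki (nM) with SD or 95% CI. Compounds were first screened at 1 µmol/L in a monoaminergic/opioid/adrenergic receptor profile binding assay.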

Chain of D(2) dopamine receptor (P61169 whole entry): as the sequence (P61169 whole entry) above

SMILES	pKi [1]	pKi [2]	inhibition [3] [%]	inhibition [4] [%]	Stability [5] [%]	also measured
CCCN(CCc1ccc(C(N)=O)cc1)C1Cc2cc(OC)c(OC)cc2C1	6.91	7.38	–	–	–	–
CCCN(CCc1cccc(N)c1)C1Cc2cc(OC)c(OC)cc2C1	6.79	7.35	–	–	–	–
CCCN(C(C)CC)C1Cc2cc(OC)c(OC)cc2C1 (configuration not stated)	–	–	2	16	–	–
CCCN(CC1CC1)C1Cc2cc(OC)c(OC)cc2C1	–	–	–	–	23	–
CCCN(CCC)C1Cc2cc(OC)c(OC)cc2C1 [PNU-99194A]	6.00	7.51	–	–	38	Control [6]: 583%; Control [7]: 391%; Control [8]: 143%; Control [9]: 447%
COc1cc2c(cc1OC)CC(N(C)C)C2	–	–	19	26	59	–
COc1cc2c(cc1OC)CC(N1CCCCCC1)C2	–	–	2	3	32	–
CCCCN(CCCC)C1Cc2cc(OC)c(OC)cc2C1	–	6.74	22	–	13	–
CCCN(CCc1ccsc1)C1Cc2cc(OC)c(OC)cc2C1	7.21	7.85	–	–	14	–
CCCN(CCc1ccc(Br)cc1)C1Cc2cc(OC)c(OC)cc2C1	7.01	7.66	–	–	–	–
CCCN(CCc1cccc(F)c1)C1Cc2cc(OC)c(OC)cc2C1	6.90	7.52	–	–	–	–
CCCN(CC)C1Cc2cc(OC)c(OC)cc2C1	6.43	7.19	–	–	42	–
COc1cc2c(cc1OC)CC(N)C2	–	–	2	0	–	–
C=CCN(CC=C)C1Cc2cc(OC)c(OC)cc2C1	–	–	19	12	13	–
COc1cc2c(cc1OC)CC(N(CCCF)CCCF)C2	–	–	–	3	8	–
CCCN(CCC)C1Cc2cccc(O)c2C1 (configuration not stated)	8.28	7.38	–	–	–	pKi [10]: 7.71
CCCN(CCc1ccc(OC)cc1)C1Cc2cc(OC)c(OC)cc2C1	6.79	7.41	–	–	53	–
CCCN(CCc1ccc(OC)c(OC)c1)C1Cc2cc(OC)c(OC)cc2C1	7.18	7.54	–	–	–	–
CCC(CC)NC1Cc2cc(OC)c(OC)cc2C1	–	–	0	0	–	–

SMILES	pKi [1]	pKi [2]	inhibition [3] [%]	inhibition [4] [%]	Stability [5] [%]	also measured
CCCN(CCC)C1Cc2ccc(OC)cc2C1 (configuration not stated)	6.58	7.08	–	–	–	–
CCCN(CCc1csc(N)n1)C1Cc2cc(OC)c(OC)cc2C1	6.58	6.87	–	–	–	–
CCCN(CCC)C1Cc2cccc(OC)c2C1 (configuration not stated)	8.38	7.35	–	–	–	pKi [10]: 8.29
COc1cc2c(cc1OC)CC(N1CCOCC1)C2	–	–	10	-2	41	–
CCCN(CCCc1ccccc1)C1Cc2cc(OC)c(OC)cc2C1	6.81	7.64	–	–	67	–
CCC(C)NC1Cc2cc(OC)c(OC)cc2C1 (configuration not stated)	–	–	4	0	–	–
CCCNC1Cc2cc(OC)c(OC)cc2C1	–	–	19	17	–	–
CCCN(CCCF)C1Cc2cc(OC)c(OC)cc2C1	5.74	6.47	–	–	9	–
CCCN(CCc1cccnc1)C1Cc2cc(OC)c(OC)cc2C1	6.54	6.87	–	–	–	–
COc1cc2c(cc1OC)CC(N(CC1CC1)CC1CC1)C2	–	–	15	0	22	–
CCCN(Cc1cccs1)C1Cc2cc(OC)c(OC)cc2C1	–	–	20	35	35	–
CCCN(CCc1ccccc1)C1Cc2cc(OC)c(OC)cc2C1	7.57	7.49	–	–	12	–
CCN(CC)C1Cc2cc(OC)c(OC)cc2C1	–	–	9	20	–	–
CCCN(CCc1ccc(C(F)(F)F)cc1)C1Cc2cc(OC)c(OC)cc2C1	6.51	7.47	–	–	–	–
CCCN(CCC)C1Cc2ccc(O)cc2C1 (configuration not stated)	7.28	7.85	–	–	–	pKi [10]: < 5.52
CCCN(Cc1ccsc1)C1Cc2cc(OC)c(OC)cc2C1	5.91	6.43	–	–	15	–
CCCN(CCc1cccs1)C1Cc2cc(OC)c(OC)cc2C1	–	7.11	86	–	26	–
CCCN1CC[C@H]2c3c(cccc3C(N)=O)CC[C@H]21	–	–	–	–	100	–
COc1cc2c(cc1OC)CC(N1CCCC1)C2	–	–	13	4	–	–
